# Measured values from PubChem BioAssay.
# Calls of active or inactive are those of the source.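 The calls were made as follows, unless noted: active = inhibition of the reporter signal at or above 50%; inactive = inhibition below 50%.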
# Experiments:
# [1] = inhibitors of TNFa-induced NFkB p65 translocation, primary screen, imaging, HUVEC, MLSMR starter and 10KST1 sets (AID 438;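 active = inhibition above 20% together with a positive visual image hit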;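 also: compound added about 3h40 before a 20 min TNFalpha stimulation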;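 as to inhibition: signal is the nuclear over cytoplasmic p65 intensity ratio per well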); conditions: HUVEC TNFa-induced p65 nuclear translocation; cell count: measured here: nuclei count (cytotoxicity indicator), at 2.08 µM; inhibition: at 2 µM, stronger effect = higher value, 0% TNFa-plus-vehicle, 100% no-TNFa wells
# [2] = inhibitors of mutant huntingtin aggregation, primary screen, imaging, exon1htt(103Q)mCFP cells, high-content imaging (AID 483;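 active = visual image review flags a hit and inhibition of aggregation exceeds 20%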;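 also: compound exposure lasted 3 days before fixation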;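 as to nuclei count: percent of the per-plate median nuclei count of sample wells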); conditions: exon1htt(103Q)mCFP cell line, aggregate imaging, at 2 µM; inhibition of aggregation: stronger effect = higher value; nuclei count: measured here: cell count, toxicity
# [3] = inhibitors of E-selectin induction by TNFa, primary screen, imaging, HUVEC, immunofluorescence, MLSMR starter and 10KST1 sets (AID 487;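 active = visually confirmed hit in the image check and inhibition above 20%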;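 as to inhibition: signal is fraction of cell area covered by stained E-selectin grains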;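 as to nuclei count: 100% = median nuclei count of all wells on the same plate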); conditions: HUVEC TNFalpha-induced E-selectin immunofluorescence imaging, at 2 µM; inhibition: stronger effect = higher value; nuclei count: measured here: cell number, toxicity
# [4] = target: Voltage-gated potassium channel subunit beta-2 (Rattus norvegicus) (UniProt P62483); assay: KvBeta enzyme negative modulators, primary screen, biochemical, NADPH fluorescence (AID 622;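 active = fluorescence slope higher than the sample average by over 3 SD, cut at about -0.22 in these data, passing the limit was not always enough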;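 also: slope of raw intensity against log time taken from 70 to 1610 s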); conditions: recombinant KvBeta, 4-cyanobenzaldehyde reduction, at 10 µM, stronger effect = higher value
# Voltage-gated potassium channel subunit beta-2 (Rattus norvegicus), sequence (P62483 whole entry, looked up): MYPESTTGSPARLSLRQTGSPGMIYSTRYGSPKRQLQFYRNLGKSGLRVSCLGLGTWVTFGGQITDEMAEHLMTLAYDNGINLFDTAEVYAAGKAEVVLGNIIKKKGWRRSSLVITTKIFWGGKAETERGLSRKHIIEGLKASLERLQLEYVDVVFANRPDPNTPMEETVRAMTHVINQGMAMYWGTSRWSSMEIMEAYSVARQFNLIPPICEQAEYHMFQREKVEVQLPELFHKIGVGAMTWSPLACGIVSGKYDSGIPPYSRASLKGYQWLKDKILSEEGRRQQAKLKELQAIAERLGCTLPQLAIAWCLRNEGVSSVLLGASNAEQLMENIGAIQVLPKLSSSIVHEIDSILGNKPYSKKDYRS
# [5] = target: Voltage-gated potassium channel subunit beta-2 (Rattus norvegicus) (UniProt P62483); assay: KvBeta positive modulators, primary screen, biochemical, NADPH fluorescence (AID 623;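 active = NADPH fluorescence slope more negative than the mean of all samples by about 3 SD, 99.7% confidence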;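 also: fluorescence intensity change per second fitted from 20 to 320 s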); conditions: Recombinant KvBeta, NADPH fluorescence decrease slope, 10 min; at 10 µM; stronger effect = lower value
# [6] = target: Muscarinic acetylcholine receptor M4 (Homo sapiens) (UniProt P08173); assay: compounds altering M4/GIRK thallium flux, either direction, primary screen, M4 allosteric agonist project, cell-based, HEK293 M4/GIRK, BTC-AM (AID 625;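 active = fluorescence slope after compound addition differing from the mean of all tested samples at 99.7% confidence, mostly higher but some lower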;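 also: thallium influx through GIRK channels coupled to M4 in HEK293 cells with BTC-AM dye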); conditions: at 10 µM, actives lie on both sides
# Muscarinic acetylcholine receptor M4 (Homo sapiens), sequence (P08173 whole entry, looked up): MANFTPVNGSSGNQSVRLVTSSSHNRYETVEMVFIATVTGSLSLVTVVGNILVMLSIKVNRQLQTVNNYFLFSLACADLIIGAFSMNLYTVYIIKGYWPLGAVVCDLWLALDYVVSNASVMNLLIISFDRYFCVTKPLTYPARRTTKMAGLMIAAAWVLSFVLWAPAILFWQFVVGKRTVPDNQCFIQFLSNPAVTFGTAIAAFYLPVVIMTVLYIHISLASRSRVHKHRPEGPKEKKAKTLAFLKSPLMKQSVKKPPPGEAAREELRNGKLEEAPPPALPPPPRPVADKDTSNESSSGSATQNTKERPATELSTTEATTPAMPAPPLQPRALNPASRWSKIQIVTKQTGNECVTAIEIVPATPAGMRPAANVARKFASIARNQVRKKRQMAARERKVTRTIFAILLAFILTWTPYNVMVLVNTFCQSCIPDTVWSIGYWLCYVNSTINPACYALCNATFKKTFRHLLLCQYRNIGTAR
# Procedure, shortened: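 System: HEK293 cells with M4 receptor and GIRK channels | Incubation: Cells overnight at 37 °C, BTC-AM loading 1 h, reads 2 min total | Technique: Kinetic BTC-AM fluorescence sampled at 1 Hz, 10 s pre-addition baseline | Measure: Post-addition slope, 15–24 s, of baseline-normalized fluorescence | Control set: Carbachol positive, DMSO negative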
# [7] = inhibitors of Sendai virus-induced IRF3 signaling, primary screen, TLR/RLR signaling modifier project, cell-based, Sendai virus stimulus, luciferase, 10K MLSCN set (AID 602276;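 active = inhibition at or above 50% at 10 µM; inactive = inhibition below 50%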;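 also: firefly luciferase from ISG56 promoter only with Renilla not read in this screen; 0% = Sendai virus plus DMSO and 100% = medium plus DMSO without virus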); conditions: HEK293 RL24 IRF3 luciferase reporter, at 10 µM, stronger effect = higher value
# [8] = inhibitors of poly I:C-induced TLR3 signaling, primary screen, cell-based, poly I:C stimulus, luciferase, 10K MLSCN set (AID 602277); conditions: HEK293-TLR3 RL24 IRF3 luciferase reporter, at 10 µM, stronger effect = higher value
SMILES,cell count [1],inhibition [1],inhibition of aggregation [2],nuclei count [2],inhibition [3],nuclei count [3],fluorescence slope [4],NADPH fluorescence slope [5],fluorescence slope [6],inhibition [7],inhibition [8]
CC(C(=O)c1ccccc1)n1cnc2ccccc2c1=O (centres undefined),646,6.4% (inactive),17.6% (inactive),93%,-0.6% (inactive),96.9%,-0.525 (inactive),-1.2e-05 (inactive),0.00459 (inactive),1.21% (inactive),10.7% (inactive)
CCC(Sc1ccc2nnc(-c3ccc(F)cc3)n2n1)C(=O)OC (centres undefined),562,-16.6% (inactive),25.1% (inactive),117%,-73.4% (inactive),117%,-0.185 (inactive),-7e-06 (inactive),0.00751 (inactive),17.3% (inactive),19.1% (inactive)
Cc1nc(NC(=O)C2CC3CCCC(C2)C3=O)sc1C (centres undefined),411,4.4% (inactive),-32.5% (inactive),110%,-36.5% (inactive),106%,-0.581 (inactive),-4.4e-05 (inactive),0.00306 (inactive),-54.4% (inactive),-87.2% (inactive)
CC1(C)Cc2noc(N)c2C(C)(C)N1OC(=O)c1ccccc1,322,2.4% (inactive),1.8% (inactive),99%,-48.1% (inactive),126%,-0.463 (inactive),1.8e-05 (inactive),0.00527 (inactive),-2.74% (inactive),5.08% (inactive)
COCCNc1nc(SCC(=O)N2CCN(c3ccccc3)CC2)nc2ccccc12,462,4.1% (inactive),-53.8% (inactive),70.8%,-188% (inactive),105%,-0.395 (inactive),4.2e-05 (inactive),0.0054 (inactive),-2.13% (inactive),8.34% (inactive)
O=C(CSc1nnc(-c2ccccc2Cl)n1Cc1ccco1)Nc1ccc2c(c1)OCCO2,309,0.8% (inactive),3.4% (inactive),88.5%,-75.1% (inactive),107%,-0.391 (inactive),-9.8e-05 (inactive),0.00631 (inactive),8.89% (inactive),18.1% (inactive)
COc1cccc(NC(=O)COc2ccccc2C(N)=O)c1,221,-1.2% (inactive),19.1% (inactive),83.6%,14.7% (inactive),78%,-0.589 (inactive),6.4e-05 (inactive),0.00613 (inactive),-78.1% (inactive),-182% (inactive)
O=C(CSc1nc(-c2ccc(F)cc2)cs1)N1CCOCC1,311,9.3% (inactive),20.5% (inactive),95.1%,-45.8% (inactive),93.6%,-0.462 (inactive),2.4e-05 (inactive),0.00525 (inactive),-23.2% (inactive),-106% (inactive)
CCOC(=O)c1sc(NS(=O)(=O)c2ccc(NC(C)=O)cc2)nc1C,701,-3.5% (inactive),-10.1% (inactive),99.8%,1% (inactive),94.9%,-0.448 (inactive),1.6e-05 (inactive),0.00462 (inactive),11.5% (inactive),19.8% (inactive)
CC(Sc1nnnn1-c1ccccc1)C(=O)Nc1ccc(Cl)cn1 (centres undefined),570,-12.8% (inactive),-5.6% (inactive),108%,-139% (inactive),131%,-0.426 (inactive),2.6e-05 (inactive),0.00566 (inactive),16% (inactive),19.9% (inactive)
O=C(NCc1nnc(SCC(=O)N2CCCCCC2)o1)c1ccco1,595,-15.7% (inactive),12.1% (inactive),124%,-52.2% (inactive),106%,-0.516 (inactive),-2.1e-05 (inactive),0.00384 (inactive),6.86% (inactive),11% (inactive)
Cc1noc(NS(=O)(=O)c2ccc(N3C(=O)c4ccccc4C3=O)cc2)c1C,754,-11.1% (inactive),6.1% (inactive),104%,-0.4% (inactive),93.6%,-0.533 (inactive),-3.7e-05 (inactive),0.00521 (inactive),6.19% (inactive),25.2% (inactive)
O=C(NCc1cccnc1)c1cn(CCc2ccccc2)nn1,569,-0.4% (inactive),-18.3% (inactive),98.8%,-48.9% (inactive),110%,-0.31 (inactive),-2.1e-05 (inactive),0.0065 (inactive),10.9% (inactive),16.6% (inactive)
Cc1cc(C)n2nc(C(=O)NCc3ccco3)nc2n1,389,1.4% (inactive),6.6% (inactive),103%,-3.3% (inactive),109%,-0.582 (inactive),-4.1e-05 (inactive),0.00618 (inactive),10.5% (inactive),10.8% (inactive)
